Here are results for 2 compounds from publication PMC12032937 (iScience, 2025).

Molecules are shown by their SMILES.

Assay [1] has as its target T1, mPRδ (Mus musculus, UniProt Q6TCG5).
T1 sequence (Q6TCG5 1-343): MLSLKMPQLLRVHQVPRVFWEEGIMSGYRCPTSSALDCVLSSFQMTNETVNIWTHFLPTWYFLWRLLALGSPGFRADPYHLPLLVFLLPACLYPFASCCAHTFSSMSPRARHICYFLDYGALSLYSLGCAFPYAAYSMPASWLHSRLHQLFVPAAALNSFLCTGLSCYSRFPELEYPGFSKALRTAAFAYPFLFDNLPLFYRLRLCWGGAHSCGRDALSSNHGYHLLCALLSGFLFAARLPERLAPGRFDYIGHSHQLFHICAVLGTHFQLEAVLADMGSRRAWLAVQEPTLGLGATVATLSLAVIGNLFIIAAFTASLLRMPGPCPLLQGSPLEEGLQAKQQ
The assay is described as follows: PKC activation. Type of assay: cell-based. Particulars: mPRδ-GFP cells, 300nM, 20 min, increase above control (100%).

Assay [2] addresses T1, mPRδ. The assay is described as follows: PKA activation. The assay is classed as cell-based. Conditions: mPRδ-GFP cells, 20 min, mean ± SEM, n=4.
In assay [3] the target is T2, mPRε (Mus musculus, UniProt Q6TCG2).
T2 sequence (Q6TCG2 1-375): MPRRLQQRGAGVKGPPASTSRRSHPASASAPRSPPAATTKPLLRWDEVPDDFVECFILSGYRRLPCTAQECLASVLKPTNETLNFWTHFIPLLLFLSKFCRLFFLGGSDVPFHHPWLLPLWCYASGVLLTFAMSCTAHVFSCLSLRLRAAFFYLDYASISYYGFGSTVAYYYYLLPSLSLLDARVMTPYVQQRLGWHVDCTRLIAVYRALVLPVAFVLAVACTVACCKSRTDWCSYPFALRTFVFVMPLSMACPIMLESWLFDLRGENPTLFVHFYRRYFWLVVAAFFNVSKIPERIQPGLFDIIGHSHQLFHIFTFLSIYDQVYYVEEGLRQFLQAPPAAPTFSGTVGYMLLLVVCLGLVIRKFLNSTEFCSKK
The assay is described as follows: PKA activation. Particulars: mPRε-GFP cells, 20 min; for PKA activation, pPKA/PKA normalized to control (100%): mean ± SEM, n=4; for increase in PKA activation compared to control treatment: increase above control (100%). The assay is classed as cell-based. In outline:
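MDA-MB-231 cells lentivirally expressing mouse mPRε-C-terminal GFP, FACS-selected clonal line, kept in DMEM/10% charcoal-stripped FBS, passage ≤20. Treated 20 min with test compound at 3–300nM, lysed in RIPA with phosphatase inhibitors, immunoblotted for phospho and total kinase. Ratio normalized to control within the line, then to host MDA231 cells; n = 4 separate passages; two-way ANOVA, Sidak post hoc.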

For assay [4], the target named is T1, mPRδ. The assay is described as follows: Gq luminescent reporter assay. Type of assay: cell-based. (In general: In a reporter assay the amount or activity of a reporter protein is the signal.)
The target in assay [5] is T2, mPRε. Description: Gs luminescent reporter assay. The assay is classed as cell-based. In outline:
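Clonal MDA-MB-231 cells stably expressing mouse mPRε with a C-terminal GFP tag, transfected (Lipofectamine 3000) with CRE-luciferase reporter, grown 72 h, then treated 6 h with a test compound concentration series; forskolin positive control. Lysed, luciferase luminescence read; runs kept only if positive control ≥2× untreated. Min/max scaled 0–100, curves fitted for EC50; n = 4.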

Assay [6] relates to mPRδ. Particulars: MDA231 cells transiently transfected to express mPRδ; cited from earlier work.

In the case of `CC(=O)[C@H]1CC[C@H]2[C@@H]3CC[C@H]4C[C@H](O)CC[C@]4(C)[C@H]3CC[C@]12C` [ALLO, allopregnanolone], the “increase in PKC activation/phosphorylation compared to control treatment” value on mPRδ [1] was determined as 43.58 ± 5.34%. Besides, the “PKA activation, pPKA/PKA normalized to control (100%)” value at mPRδ [2] (3nM) is 86.327 ± 5.39%; at mPRδ [2] (10nM) it was 91.441 ± 4.66%; on mPRδ [2] (30nM), 83.155 ± 4.54%; on mPRδ [2] (100nM), 98.624 ± 11.00%; on mPRδ [2] (300nM), 103.26 ± 14.05%; on mPRε [3] (3nM), 105.57 ± 15.02%. Besides, the “PKA activation, pPKA/PKA normalized to control (100%)” value on mPRε [3] (10nM) was found to be 130.55 ± 16.45%; at mPRε [3] (30nM) it was 153.4 ± 19.57%; at mPRε [3] (100nM) it was 160.49 ± 20.14%; at mPRε [3] (300nM) it was 164.44 ± 15.71%. Besides, the figures for the “increase in PKA activation compared to control treatment” value on mPRε [3] (30nM), on mPRε [3] (100nM) and at mPRε [3] (300nM) were 53.44%, 60.49% and 64.44%, respectively. In addition, the EC50 (usually the concentration needed to bring the measured effect to its halfway point) on mPRδ [4] was 11.3 nM; on mPRε [5] it was 2.5 nM. The “phosphorylation of ERK” value in the assay on mPRδ [6] is “significant increase”.
Consider `CC(=O)[C@H]1CC[C@H]2[C@@H]3CCC4=CC(=O)CC[C@]4(C)[C@H]3CC[C@]12C` [progesterone], for which the “phosphorylation of ERK” value in the assay with mPRδ [6] is on record as “significant increase”.
